Assay results collected from several papers.
Each line is one published result; the experiments were not run side by side.
Organism: Staphylococcus aureus
Read-out: microbial growth

O=C(CCCCCCCCCC[P+](c1ccccc1)(c1ccccc1)c1ccccc1)Nc1cc(O)c(O)c(O)c1.[Br-]
MIC (broth dilution; ATCC43300 MRSA; 18 h): 2 µg/mL

Cc1cc(C#N)ccc1C(=O)Nc1ccc(C(=O)N[C@@H](CC(N)=O)C(=O)Nc2ccc(C(=O)Nc3ccc(C(=O)Nc4ccc(C(=O)O)cc4)c(O)c3OC(C)C)cc2)cc1
MIC (ATCC29213): 64 µg/mL

Cc1cc(C)c(NC(=O)Nc2ccc3c(c2)OC(F)(F)O3)c(C)c1
MIC (NCTC8325): > 100 µM

C[C@@H](O)[C@H]1C(=O)N2C(C(=O)O)=C(SCCN=CN)C[C@H]12
MIC (broth dilution; KCTC1621; 16 h): 8 µM

c1cncc(CN2CCC(n3ncc4c(N5CCOCC5)nc(-c5ccc6[nH]ccc6c5)nc43)CC2)c1
MIC (NCTC8325): > 30 µM

C/C(=C\c1ccc(C#N)cc1)C(=O)Nc1ccc(C(=O)N[C@@H](CC(N)=O)C(=O)Nc2ccc(C(=O)Nc3ccc(C(=O)Nc4ccc(C(=O)O)cc4)c(O)c3OC(C)C)cc2)cc1
MIC (ATCC29213): 0.06 µg/mL

CN[C@H](CC(C)C)C(=O)N[C@H]1C(=O)N[C@@H](CC(N)=O)C(=O)N[C@H]2C(=O)N[C@H]3C(=O)N[C@H](C(=O)N[C@H](C(=O)O)c4cc(O)cc(O)c4-c4cc3ccc4O)[C@H](O)c3ccc(c(Cl)c3)Oc3cc2cc(c3O[C@@H]2O[C@H](CO)[C@@H](O)[C@H](O)[C@H]2O[C@H]2C[C@](C)(N)[C@H](O)[C@H](C)O2)Oc2ccc(cc2Cl)[C@H]1O
MIC (broth dilution; 745524): 1 µg/mL

COc1cc(OC)c2cc(C(=O)NCc3ccc(C)cc3)cc(O)c2c1
MIC (broth dilution; ATCC29213 MSSA): 32 µg/mL

CNC(=O)c1cc(Sc2ccc(NC(=O)Nc3ccc(Cl)c(C(F)(F)F)c3)cc2)ccn1
MIC (NCTC8325; 24 h): 1 µM

Cc1ccc2nc(-c3ccc([N+](=O)[O-])cc3)[nH]c2c1
MIC (broth dilution; ATCC29213 MSSA): 128 µg/mL

CC1(C)S[C@@H]2[C@H](NC(=O)[C@H](N)c3ccccc3)C(=O)N2[C@H]1C(=O)O
MIC (broth dilution; ATCC29213): 1 µg/mL

Cc1ccc2nc(-c3ccco3)n(Cc3ccccc3)c2c1
MIC (broth dilution; ATCC29213 MSSA): 128 µg/mL

O=C(O)CN1C(=O)/C(=C/c2c3ccccc3c(-c3ccc(N(c4ccccc4)c4ccccc4)cc3)c3ccccc23)SC1=S
MIC (broth dilution; ATCC43300): > 1000 µg/mL

CC(C)Oc1c(NC(=O)c2ccc(NC(=O)[C@H](CC(N)=O)NC(=O)c3ccc(CCNC(=O)c4ccc(C#N)cc4)cc3)cc2)ccc(C(=O)Nc2ccc(C(=O)O)cc2)c1O
MIC (ATCC29213): > 64 µg/mL

COc1ccc(-c2cc3c(C)nc(N)nc3n([C@H]3CC[C@H](OCCO)CC3)c2=O)cn1
MIC (NCTC8325): > 30 µM

COc1cccc(OC)c1C(=O)N[C@@H]1C(=O)N2[C@@H]1SC(C)(C)[C@@H]2C(=O)O
MIC (broth dilution; BAA1707 MRSA; drug-resistant strain): 18.8 µM

O=C(O)c1cn(C2CC2)c2cc(N3CCNCC3)c(F)cc2c1=O
MIC (broth dilution; 24 h): 9.43 µM

NC[C@H]1O[C@H](O[C@H]2[C@H](O)[C@@H](O[C@H]3O[C@H](CO)[C@@H](O)[C@H](N)[C@H]3O)[C@H](N)C[C@@H]2N)[C@H](N)C[C@@H]1O
MIC (129; clinical isolate): > 100 µM

CO[C@H]1C[C@@H]2CC[C@@H](C)[C@@](O)(O2)C(=O)C(=O)N2CCCC[C@H]2C(=O)O[C@H]([C@H](C)C[C@@H]2CC[C@@H](OCCO)[C@H](OC)C2)CC(=O)[C@H](C)/C=C(\C)[C@@H](O)[C@@H](OC)C(=O)[C@H](C)C[C@H](C)/C=C/C=C/C=C/1C
MIC (NCTC8325): > 30 µM

COc1c(C)c(OC)c(C(=O)/C=C/c2ccccc2)c(OC)c1C
MIC (broth dilution; ATCC25923): 5000 µg/mL

Cc1ccc(C)n1-c1ccc(-c2nnc(-c3cccc([N+](=O)[O-])c3)[nH]2)cc1
MIC (broth dilution; ATCC11632; 18 h): 8 µg/mL

O=C1NC(=S)S/C1=C\c1ccc(-c2ccc(N(c3ccccc3)c3ccccc3)cc2)c2ccccc12
MIC (broth dilution; ATCC25923): 500 µg/mL

CNC(=O)c1cc(Oc2ccc(NC(=O)Nc3c(C)cccc3Cl)cc2)ccn1
MIC (NCTC8325): > 100 µM

C/C=C(\C)c1cc(OC(=O)c2c(C)c(Cl)c(O)c(Cl)c2O)c(C)c(O)c1C(=O)O
MIC (broth dilution; 6917): > 64 µg/mL

Cc1ccc2nc(-c3ccc([N+](=O)[O-])cc3)n(Cc3ccccc3Cl)c2c1
MIC (broth dilution; ATCC29213 MSSA): 32 µg/mL

CN[C@H](CC(C)C)C(=O)N[C@H]1C(=O)N[C@@H](CC(N)=O)C(=O)N[C@H]2C(=O)N[C@H]3C(=O)N[C@H](C(=O)N[C@H](C(=O)O)c4cc(O)cc(O)c4-c4cc3ccc4O)[C@H](O)c3ccc(c(Cl)c3)Oc3cc2cc(c3O[C@@H]2O[C@H](CO)[C@@H](O)[C@H](O)[C@H]2O[C@H]2C[C@](C)(N)[C@H](O)[C@H](C)O2)Oc2ccc(cc2Cl)[C@H]1O
MIC (10): 2.2 µg/mL

O=C(O)c1ccc(Nc2ncc3c(n2)-c2ccc(Cl)cc2C(c2c(F)cccc2F)=NC3)cc1
MIC (NCTC8325): > 30 µM

C/C=C(\C)c1cc(O)c(C)c(OC(=O)c2c(C)c(Cl)c(O)c(Cl)c2O)c1
MIC (broth dilution; 745524): 4 µg/mL

CN1CCN=C1c1ccc(NC(=O)c2ccc(C(=O)Nc3ccc(C4=NCCN4C)cc3)cc2)cc1
MIC: 8 µg/mL

Cc1cc(/C=C2\Sc3ccccc3N2CCCN2CCCCC2)c2ccccc2[n+]1C.[I-]
MIC (broth dilution; ATCCBAA44): 8 µg/mL

COC(=O)/C(C#N)=C1\Nc2ccccc2O1
MIC: > 128 µg/mL

CCCCCCC#Cc1cncc(-c2nnc(SCc3ccc([N+](=O)[O-])o3)n2C2CC2)c1
MIC (MRSA; drug-resistant strain): ≥ 20 µg/mL

CO[C@H]1[C@H](O[C@H]([C@H]2O[C@@H](n3ccc(=O)[nH]c3=O)[C@H](O)[C@@H]2O)[C@H](NCCCNC(=O)[C@H](CC(C)C)NC(=O)[C@@H](NC(=O)N[C@H](C(=O)O)C(C)C)[C@@H]2CCNC(=N)N2)C(=O)O)O[C@H](CN)[C@H]1O
MIC (NEWMAN): > 80 µg/mL

CC(C)Oc1c(NC(=O)c2ccc(NC(=O)[C@H](CC(N)=O)NC(=O)c3ccc(NC(=O)CCc4ccc(C#N)cc4)cc3)cc2)ccc(C(=O)Nc2ccc(C(=O)O)cc2)c1O
MIC (ATCC29213): > 64 µg/mL

COc1ccc(-c2nc3ccccc3[nH]2)cc1O
MIC (broth dilution; ATCC29213 MSSA): 128 µg/mL

O=C(O)CN1C(=O)/C(=C/c2ccc(-c3ccc(N(c4ccccc4)c4ccccc4)cc3)c3ccccc23)NC1=S
MIC (broth dilution; ATCC6538): > 1000 µg/mL

COc1ccc2c(c1)CCc1c(C(=O)NCCc3nc4cc(C)ccc4[nH]3)n[nH]c1-2
MIC: > 128 µg/mL

c1ccc(NCc2ccc(Oc3ccccn3)cc2)cc1
MIC: 1.8 µg/mL

c1cncc(-c2nc3ccccc3[nH]2)c1
MIC (broth dilution; ATCC29213 MSSA): 128 µg/mL

O=C1NN=C(N=Cc2ccc(O)cc2O)C1=NNn1c(-c2ccccc2)nc2ccccc2c1=O
MIC (broth dilution; 24 h): 107 µM

CCOc1ccc(-c2nc3cc(-c4nc5cc(N6CCN(C)CC6)ccc5[nH]4)ccc3[nH]2)cc1
MIC (broth dilution; 33591; 24 h): 2 to 4 µg/mL

COC(=O)c1ccc2c(C(=Nc3ccc(N(C)C(=O)CN4CCN(C)CC4)cc3)c3ccccc3)c(O)[nH]c2c1
MIC (NCTC8325): > 30 µM
